How the values were obtained:
[1] = tested on: Human immunodeficiency virus 1; assay: Antiviral activity against ritonavir-resistant HIV1 in MT4 cells assessed as inhibition of p24 Gag protein expression by MTT assay; format: functional, organism-based; settings: Human immunodeficiency virus 1, MT4
How it was run: (§1)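 MT-4 cells (10^5/ml) infected with 100 TCID50s of wild-type or PI-resistant NL4-3 virus and incubated at 37°C with or without graded drug concentrations. On day 7, supernatant p24 Gag was measured by chemiluminescent enzyme immunoassay. […] Assays were run in duplicate or triplicate.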

[2] = tested on: Human immunodeficiency virus 1; assay: Antiviral activity against idinavir-resistant HIV1 in MT4 cells assessed as inhibition of p24 Gag protein expression by MTT assay; format: functional, organism-based; settings: Human immunodeficiency virus 1, MT4; how it was run: as §1
[3] = tested on: Human immunodeficiency virus 1; assay: Antiviral activity against nelfinavir-resistant HIV1 in MT4 cells assessed as inhibition of p24 Gag protein expression by MTT assay; format: functional, organism-based; settings: Human immunodeficiency virus 1, MT4; how it was run: as §1
[4] = tested on: Human immunodeficiency virus 1; assay: Antiviral activity against atazanavir-resistant HIV1 in MT4 cells assessed as inhibition of p24 Gag protein expression by MTT assay; format: functional, organism-based; settings: Human immunodeficiency virus 1, MT4; how it was run: as §1
[5] = tested on: Human immunodeficiency virus 1; assay: Antiviral activity against lopinavir-resistant HIV1 in MT4 cells assessed as inhibition of p24 Gag protein expression by MTT assay; format: functional, organism-based; settings: Human immunodeficiency virus 1, MT4; how it was run: as §1
[6] = tested on: Human immunodeficiency virus 1; assay: Antiviral activity against amprenavir-resistant HIV1 in MT4 cells assessed as inhibition of p24 Gag protein expression by MTT assay; format: functional, organism-based; settings: Human immunodeficiency virus 1, MT4; how it was run: as §1
[7] = tested on: Human immunodeficiency virus 1; assay: Antiviral activity against HIV1 GRL98065p20 in MT4 cells assessed as inhibition of p24 Gag protein expression by MTT assay; format: functional, organism-based; settings: Human immunodeficiency virus 1, MT4; how it was run: as §1
[8] = tested on: Human immunodeficiency virus 1; assay: Antiviral activity against HIV1 GRL98065p30 in MT4 cells assessed as inhibition of p24 Gag protein expression by MTT assay; format: functional, organism-based; settings: Human immunodeficiency virus 1, MT4; how it was run: as §1
[9] = tested on: Human immunodeficiency virus 1; assay: Antiviral activity against HIV1 GRL98065p40 in MT4 cells assessed as inhibition of p24 Gag protein expression by MTT assay; format: functional, organism-based; settings: Human immunodeficiency virus 1, MT4; how it was run: as §1
[10] = tested on: Human immunodeficiency virus 1; assay: Antiviral activity against wild type HIV1 ERS104prc X4 in phytohemagglutininin-activated PBMCs assessed as inhibition of p24 Gag protein expression by MTT assay; format: functional, organism-based
How it was run: (§2)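 PHA-activated PBMCs (10^6/ml) infected with 50 TCID50s of each isolate and cultured with or without drug in 10-fold serial dilutions. The read-out was supernatant p24 Gag by chemiluminescent enzyme immunoassay. Assays were run in duplicate or triplicate, with one donor per experiment and three donors in total.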

[11] = tested on: Human immunodeficiency virus 1; assay: Antiviral activity against HIV1 MDR/TM X4 in phytohemagglutininin-activated PBMCs assessed as inhibition of p24 Gag protein expression by MTT assay; format: functional, organism-based
How it was run: as §2, with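 “immunoassay. […]” for “immunoassay.”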

[12] = tested on: Human immunodeficiency virus 1; assay: Antiviral activity against HIV1 MDR/MM R5 in phytohemagglutininin-activated PBMCs assessed as inhibition of p24 Gag protein expression by MTT assay; format: functional, organism-based
How it was run: as §2, with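 “immunoassay. […]” for “immunoassay.”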

[13] = tested on: Human immunodeficiency virus 1; assay: Antiviral activity against HIV1 MDR/JSL R5 in phytohemagglutininin-activated PBMCs assessed as inhibition of p24 Gag protein expression by MTT assay; format: functional, organism-based
How it was run: as §2, with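 “immunoassay. […]” for “immunoassay.”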

[14] = tested on: Human immunodeficiency virus 1; assay: Antiviral activity against HIV1 MDR/B X4 in phytohemagglutininin-activated PBMCs assessed as inhibition of p24 Gag protein expression by MTT assay; format: functional, organism-based
How it was run: as §2, with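 “immunoassay. […]” for “immunoassay.”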

[15] = tested on: Human immunodeficiency virus 1; assay: Antiviral activity against HIV1 MDR/C X4 in phytohemagglutininin-activated PBMCs assessed as inhibition of p24 Gag protein expression by MTT assay; format: functional, organism-based
How it was run: as §2, with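 “immunoassay. […]” for “immunoassay.”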

[16] = tested on: Human immunodeficiency virus 1; assay: Antiviral activity against HIV1 MDR/G X4 in phytohemagglutininin-activated PBMCs assessed as inhibition of p24 Gag protein expression by MTT assay; format: functional, organism-based; how it was run: as §2
[17] = tested on: Human immunodeficiency virus 1; assay: Antiviral activity against HIV1 92UG029 X4 subtype A in phytohemagglutininin-activated PBMCs assessed as inhibition of p24 Gag protein expression by MTT assay; format: functional, organism-based
How it was run: as §2, with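 “immunoassay. […]” for “immunoassay.”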

[18] = tested on: Human immunodeficiency virus 1; assay: Antiviral activity against HIV1 92UG037 subtype A R5 in phytohemagglutininin-activated PBMCs assessed as inhibition of p24 Gag protein expression by MTT assay; format: functional, organism-based
How it was run: as §2, with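 “immunoassay. […]” for “immunoassay.”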

[19] = tested on: Human immunodeficiency virus 1; assay: Antiviral activity against HIV1 BaL R5 subtype B in phytohemagglutininin-activated PBMCs assessed as inhibition of p24 Gag protein expression by MTT assay; format: functional, organism-based; how it was run: as §2
[20] = tested on: Human immunodeficiency virus 1; assay: Antiviral activity against HIV1 97ZA003 R5 subtype C in phytohemagglutininin-activated PBMCs assessed as inhibition of p24 Gag protein expression by MTT assay; format: functional, organism-based
How it was run: as §2, with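 “immunoassay. […]” for “immunoassay.”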

[21] = tested on: Human immunodeficiency virus 1; assay: Antiviral activity against HIV1 92TH019 R5 subtype E in phytohemagglutininin-activated PBMCs assessed as inhibition of p24 Gag protein expression by MTT assay; format: functional, organism-based
How it was run: as §2, with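 “immunoassay. […]” for “immunoassay.”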

[22] = tested on: Human immunodeficiency virus 1; assay: Antiviral activity against saquinavir-resistant HIV1 in MT4 cells assessed as inhibition of p24 Gag protein expression by MTT assay; format: functional, organism-based; settings: Human immunodeficiency virus 1, MT4; how it was run: as §1
[23] = tested on: Human immunodeficiency virus 1; assay: Antiviral activity against HIV1 LAI in MT2 cells assessed as inhibition of p24 Gag protein expression by MTT assay; format: functional, organism-based; settings: Human immunodeficiency virus 1, LAI
How it was run: (§3)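 MT-2 cells (2 × 10^4/ml) were infected with 100 TCID50s of the HIV-1LAI, HIV-2EHO or HIV-2ROD strain. They were cultured with serial drug concentrations at 37°C for 7 days. MTT was then added for 4 h at 37°C, formazan was dissolved in acidified isopropanol with 4% Triton X-100, and optical density was read. EC50 is the mean of three independent experiments, each run in duplicate.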

[24] = tested on: Human immunodeficiency virus 2; assay: Antiviral activity against HIV2 EHO in MT2 cells assessed as inhibition of p24 Gag protein expression by MTT assay; format: functional, organism-based; settings: Human immunodeficiency virus 2, EHO; how it was run: as §3
[25] = tested on: Human immunodeficiency virus 2; assay: Antiviral activity against HIV2 ROD in MT2 cells assessed as inhibition of p24 Gag protein expression by MTT assay; format: functional, organism-based; settings: Human immunodeficiency virus 2, ROD; how it was run: as §3
[26] = Cytotoxicity against human MT2 cells assessed as inhibition of p24 Gag protein expression by MTT assay; format: cell-based
[27] = tested on: Human immunodeficiency virus 1; assay: Antiviral activity against HIV1 NL4-3 in MT4 cells by MTT assay; format: functional, organism-based; settings: Human immunodeficiency virus 1, NL4-3, MT4

Structure (SMILES)	EC50 [1] [nM]	EC50 [2] [nM]	EC50 [3] [nM]	EC50 [4] [nM]	EC50 [6] [nM]	EC50 [7] [nM]	EC50 [8] [nM]	EC50 [9] [nM]	EC50 [10] [nM]	EC50 [11] [nM]	EC50 [12] [nM]	EC50 [13] [nM]	EC50 [17] [nM]	EC50 [18] [nM]	EC50 [20] [nM]	EC50 [21] [nM]	EC50 [23] [nM]	EC50 [24] [nM]	EC50 [25] [nM]	CC50 [26] [nM]	also measured
CC(C)(C)NC(=O)[C@@H]1CN(Cc2cccnc2)CCN1C[C@@H](O)C[C@@H](Cc1ccccc1)C(=O)N[C@H]1c2ccccc2C[C@H]1O	250	> 1000	270	388	200	40	59	280	24	> 1000	> 1000	> 1000	44	34	37	21	48	24	54	69800	EC50 [5]: > 1000 nM; EC50 [14]: > 1000 nM; EC50 [15]: > 1000 nM; EC50 [16]: 640 nM; EC50 [19]: 22 nM; EC50 [22]: > 1000 nM
Cc1c(O)cccc1C(=O)N[C@@H](CSc1ccccc1)[C@H](O)CN1C[C@H]2CCCC[C@H]2C[C@H]1C(=O)NC(C)(C)C	–	–	–	–	–	80	270	–	–	–	–	–	43	56	37	29	32	30	240	8100	EC50 [19]: 18 nM; EC50 [27]: 33 nM
CC(C)CN(C[C@@H](O)[C@H](Cc1ccccc1)NC(=O)O[C@H]1CCOC1)S(=O)(=O)c1ccc(N)cc1	280	170	60	200	> 1000	58	330	> 1000	29	300	480	430	46	27	33	21	36	250	570	> 100000	EC50 [5]: 310 nM; EC50 [14]: 360 nM; EC50 [22]: 330 nM
CC(C)c1nc(CN(C)C(=O)N[C@H](C(=O)N[C@@H](Cc2ccccc2)C[C@H](O)[C@H](Cc2ccccc2)NC(=O)OCc2cncs2)C(C)C)cs1 [RITONAVIR]	–	–	–	–	–	130	300	–	–	–	–	–	71	41	39	30	54	210	260	–	EC50 [27]: 33 nM
Cc1cccc(C)c1OCC(=O)N[C@@H](Cc1ccccc1)[C@@H](O)C[C@H](Cc1ccccc1)NC(=O)[C@H](C(C)C)N1CCCNC1=O [LOPINAVIR]	–	–	–	–	–	34	60	–	7	–	–	–	7	–	7.3	3.3	7	2.6	4.9	> 100000	EC50 [19]: 5.3 nM
COC(=O)N[C@H](C(=O)N[C@@H](Cc1ccccc1)[C@@H](O)CN(Cc1ccc(-c2ccccn2)cc1)NC(=O)[C@@H](NC(=O)OC)C(C)(C)C)C(C)(C)C [ATAZANAVIR]	18	60	21	330	3	6	8	11	3.8	38	45	540	6	2.5	3.4	2.7	4.8	5	13	27600	EC50 [5]: 40 nM; EC50 [14]: 250 nM; EC50 [15]: 21 nM; EC50 [16]: 32 nM; EC50 [19]: 1.3 nM; EC50 [22]: 326 nM; EC50 [27]: 4.2 nM
CC(C)CN(C[C@@H](O)[C@H](Cc1ccccc1)NC(=O)O[C@H]1CO[C@H]2OCC[C@H]21)S(=O)(=O)c1ccc2c(c1)OCO2	2.5	3.7	2.4	1.5	32	3.8	8	180	0.5	3.2	3.8	6	0.5	0.4	0.5	0.3	0.5	3.2	4.5	35700	EC50 [5]: 7.5 nM; EC50 [14]: 3.9 nM; EC50 [15]: 2.7 nM; EC50 [16]: 3.4 nM; EC50 [19]: 0.2 nM; EC50 [22]: 6 nM; EC50 [27]: 0.3 nM
CC(C)CN(C[C@@H](O)[C@H](Cc1ccccc1)NC(=O)O[C@H]1CO[C@H]2OCC[C@H]21)S(=O)(=O)c1ccc(N)cc1	18	15	3.3	3.4	330	21	36	210	3.8	4.3	16	27	–	–	–	–	3.9	8	6.8	83100	EC50 [14]: 40 nM; EC50 [15]: 9 nM; EC50 [16]: 7 nM; EC50 [22]: 5.8 nM
CC(C)(C)NC(=O)[C@@H]1C[C@@H]2CCCC[C@@H]2CN1C[C@@H](O)[C@H](Cc1ccccc1)NC(=O)[C@H](CC(N)=O)NC(=O)c1ccc2ccccc2n1	10	59	24	37	31	12	22	32	8	180	140	290	4.8	3.2	6.7	3	8	3	4.3	16400	EC50 [5]: 32 nM; EC50 [14]: 270 nM; EC50 [15]: 35 nM; EC50 [16]: 33 nM; EC50 [19]: 8.3 nM; EC50 [22]: > 1000 nM; EC50 [27]: 7 nM

Reference: ChEMBL document CHEMBL1143812, “A novel bis-tetrahydrofuranylurethane-containing nonpeptidic protease inhibitor (PI), GRL-98065, is potent against multiple-PI-resistant human immunodeficiency virus in vitro” (Antimicrob Agents Chemother, 2007)
